Measured values collected from several papers.
Protocols differ between the studies behind these lines.
Read-out: cell growth or viability

COc1ccc(N=C2SCC(=O)N2c2nnc(-c3ccc(C(F)(F)F)cc3N=C3SCC(=O)N3c3ccc(OC)cc3)s2)cc1 — IC50 (WI-38; MTT): 69.5 µM
NCc1ccc(-c2nn(Cc3ccncc3)c3ccccc23)o1 — IC50 (HuCCT-1; ATP luminescence): > 46 µM
Cc1cccc([N+](=O)[O-])c1N=C1SCC(=O)N1c1nnc(-c2ccc(C(F)(F)F)cc2N=C2SCC(=O)N2c2c(C)cccc2[N+](=O)[O-])s1 — IC50 (WI-38; MTT): 67.5 µM
CC1(P2(=O)CCCCC2)CCCCC1 — IC50 (HaCaT; MTT; 72 h): > 100 µM
CCCCCC(=O)Nc1ccc(-c2ccc3ncn(CCC)c(=O)c3c2)cn1 — IC50 (HCC827; CCK-8; 72 h): 0.16 µM
OCc1ccc(-c2nn(Cc3ccccc3)c3ccccc23)o1 — IC50 (HuCCT-1; ATP luminescence): > 46 µM
C=CC(C)(C)c1[nH]cnc1/C=C1/NC(=O)[C@H](C(C)C)NC1=O — IC50 (ASPC1; SRB): > 15 µM
CCCCC(=O)Nc1ccc(-c2ccc3ncn(CCCC)c(=O)c3c2)cn1 — IC50 (HCC827; CCK-8; 72 h): 0.13 µM
O=C1CS/C(=N\c2cc(C(F)(F)F)ccc2-c2nnc(N3C(=O)CS/C3=N\c3ccc(F)cc3)s2)N1c1ccc(F)cc1 — IC50 (WI-38; MTT): 19.2 µM
Cc1ccc(C(=O)Nc2ccc(-c3ccc4ncn(Cc5ccccc5)c(=O)c4c3)cn2)cc1 — IC50 (HCC827; CCK-8; 72 h): > 10 µM
Nc1c([I+]c2ccccc2)c(=O)oc2ccccc12 — IC50 (HaCaT; MTT; 48 h): 65.4 µM
CCCCn1cnc2ccc(-c3ccc(NC(=O)Nc4ccccc4)nc3)cc2c1=O — IC50 (HCC827; CCK-8; 72 h): 0.98 µM
OCc1ccc(-c2nn(Cc3ccncc3)c3cccnc23)o1 — IC50 (HuCCT-1; ATP luminescence): > 46 µM
O=C1CS/C(=N\c2ccccc2Cl)N1c1nnc(-c2ccc(C(F)(F)F)cc2/N=C2\SCC(=O)N2c2ccccc2Cl)s1 — IC50 (WI-38; MTT): 49.2 µM
O=P1(c2ccccc2)CCCCC1 — IC50 (HaCaT; MTT; 72 h): > 100 µM
COc1cc(Cn2nc(-c3ccc(CO)o3)c3ccccc32)ccn1 — IC50 (HuCCT-1; ATP luminescence): > 46 µM
CCCn1cnc2ccc(-c3ccc(NC(=O)CC4CC4)nc3)cc2c1=O — IC50 (HCC827; CCK-8; 72 h): 0.91 µM
O=C1CS/C(=N\c2cc(C(F)(F)F)ccc2-c2nnc(N3C(=O)CS/C3=N\c3cccc(Cl)c3)s2)N1c1cccc(Cl)c1 — IC50 (WI-38; MTT): 47.1 µM
OCc1ccc(-c2nn(Cc3ccccn3)c3ccccc23)o1 — IC50 (HuCCT-1; ATP luminescence): > 46 µM
O=C(Nc1ccc(-c2ccc3ncn(Cc4ccccc4)c(=O)c3c2)cn1)C1CCCC1 — IC50 (HCC827; CCK-8; 72 h): > 10 µM
O=C1CS/C(=N\c2ccccc2O)N1c1nnc(-c2ccc(C(F)(F)F)cc2/N=C2\SCC(=O)N2c2ccccc2O)s1 — IC50 (WI-38; MTT): 32.3 µM
OCc1ccc(-c2nn(Cc3ccccn3)c3cccnc23)o1 — IC50 (HuCCT-1; ATP luminescence): > 46 µM
O=c1[nH]cc(F)c(=O)[nH]1 — IC50 (WI-38; MTT; 72 h): 42.2 µM
CCCCC(=O)Nc1ccc(-c2ccc3ncn(CCC)c(=O)c3c2)c(F)n1 — IC50 (HCC827; CCK-8; 72 h): 0.82 µM
COc1cccc(N=C2SCC(=O)N2c2nnc(-c3ccc(C(F)(F)F)cc3N=C3SCC(=O)N3c3cccc(OC)c3)s2)c1 — IC50 (WI-38; MTT): 82.1 µM
COc1cccc2c1C(=O)c1c(O)c3c(c(O)c1C2=O)C[C@@](O)(C(=O)CO)C[C@@H]3O[C@H]1C[C@H](N)[C@H](O)[C@H](C)O1 — IC50 (ASPC1; SRB): 5.91 µM
NCc1ccc(-c2nn(Cc3ccccc3)c3ccccc23)o1 — IC50 (HuCCT-1; ATP luminescence): > 46 µM
COc1cccc2c1C(=O)c1c(O)c3c(c(O)c1C2=O)C[C@@](O)(C(=O)CO)C[C@@H]3O[C@H]1C[C@H](N)[C@H](O)[C@H](C)O1 — IC50 (HPAF-II; ATP luminescence; 72 h): 0.7 µM
CC1=CC(=O)C(C(C)C)=CC1=O — IC50 (SNB-19; SRB; 48 h): 56.9 µM
O=P1(C2CCCCC2)CCCCC1 — IC50 (HaCaT; MTT; 72 h): > 100 µM
Cc1nc(Nc2ncc(C(=O)Nc3c(C)cccc3Cl)s2)cc(N2CC[C@H](O)C2)n1 — IC50 (KARPAS-299; ATP luminescence; 72 h): > 10 µM
O=C1CS/C(=N\c2cc(C(F)(F)F)ccc2-c2nnc(N3C(=O)CS/C3=N\c3cc(O)cc(Br)c3)s2)N1c1cc(O)cc(Br)c1 — IC50 (WI-38; MTT): 71.1 µM
CCCCn1cnc2ccc(-c3ccc(NC(=O)C4CCC4)nc3)cc2c1=O — IC50 (HCC827; CCK-8; 72 h): 6.31 µM
COc1ncccc1Cn1nc(-c2ccc(CO)o2)c2ccccc21 — IC50 (HuCCT-1; ATP luminescence): > 46 µM
CN1CCC(NC2CCc3[nH]c4c(C(N)=O)ccc(-c5ccccc5Cl)c4c3C2)CC1 (centres unmarked) — IC50 (HuCCT-1; 96 h): 0.00122 µM
